Assay results reported in ChEMBL document CHEMBL6121049, “Discovery of Orally Available Prodrugs of Itaconate and Derivatives” (J Med Chem, 2025).
Active and inactive are the calls of the source. The calls are words filed in the database; no cut-off is given here.

Tested on: not listed separately
Assay: Metabolic stability in mouse plasma assessed as compound remaining at 10 uM measured after 1 hrs by LC-MS analysis
Assay type: ADME, cell-free
Settings: not given
Method in brief: (§1)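 Prodrugs (10 μM) spiked into mouse or human plasma, shaken at 37 °C; samples at 0 and 60 min quenched in cold acetonitrile with losartan internal standard, centrifuged, diluted, run by LC-HRMS; % remaining from analyte/IS peak-area ratio.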
For `C=C(CC(=O)OC)C(=O)OCc1oc(=O)oc1C`, the Stability was 0%.
With `C=C(CC(=O)OCOC(=O)C(C)(C)C)C(=O)O` the Stability was 3%.
With `C=C(CC(=O)OC)C(=O)OCOC(=O)C(C)(C)C` the Stability was 0%.

Tested on: not listed separately
Assay: Metabolic stability in mouse skin homogenate assessed as compound remaining at 10 uM measured after 1 hrs by LC-MS analysis
Assay type: ADME, tissue-based, Skin of body
Settings: tissue homogenate
Molecule `C=C(CC(=O)OC)C(=O)OCc1oc(=O)oc1C` has a Stability of 16%.
For `C=C(CC(=O)OCOC(=O)C(C)(C)C)C(=O)O`, the Stability was 14%.
For `C=C(CC(=O)OC)C(=O)OCOC(=O)C(C)(C)C`, the Stability was 5.3%.

Tested on: not listed separately
Assay: Metabolic stability in human plasma assessed as compound remaining at 10 uM measured after 1 hrs by LC-MS analysis
Assay type: ADME, cell-free
Settings: not given
Method in brief: as §1
`C=C(CC(=O)OC)C(=O)OCc1oc(=O)oc1C` gave a Stability of 0%.
Work on `C=C(CC(=O)OCOC(=O)C(C)(C)C)C(=O)O` yielded a Stability of 83%.
`C=C(CC(=O)OC)C(=O)OCOC(=O)C(C)(C)C` gave a Stability of 0%.

Tested on: not listed separately
Assay: Metabolic stability in human skin homogenate assessed as compound remaining at 10 uM measured after 1 hrs by LC-MS analysis
Assay type: ADME, tissue-based, Skin of body
Settings: tissue homogenate
Molecule `C=C(CC(=O)OC)C(=O)OCc1oc(=O)oc1C` has a Stability of 76%.
`C=C(CC(=O)OCOC(=O)C(C)(C)C)C(=O)O` showed a Stability of 40%.
In the case of `C=C(CC(=O)OC)C(=O)OCOC(=O)C(C)(C)C`, the Stability is reported as 15%.

Tested on: not listed separately
Assay: Chemical stability in pH 1.2 assessed as compound remaining at 10 uM measured after 1 hrs by LC-MS/MS analysis
Assay type: physicochemical
Settings: buffer, pH 1.2, 1 h
Method in brief: (§2)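 Compounds incubated in buffers at pH 1.2, 4.5 or 7.4 at 37 °C for 1 h; prodrug disappearance followed by LC–MS/MS as % remaining.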
Work on `C=C(CC(=O)OC)C(=O)OCc1oc(=O)oc1C` yielded a Stability of 98%.
`C=C(CC(=O)OCOC(=O)C(C)(C)C)C(=O)O` gave a Stability of 100%.
For `C=C(CC(=O)OC)C(=O)OCOC(=O)C(C)(C)C`, the Stability was 99%.

Tested on: not listed separately
Assay: Chemical stability in pH 4.5 assessed as compound remaining at 10 uM measured after 1 hrs by LC-MS/MS analysis
Assay type: physicochemical
Settings: buffer, pH 4.5, 1 h
Method in brief: as §2
For `C=C(CC(=O)OC)C(=O)OCc1oc(=O)oc1C`, the Stability was 87%.
In the case of `C=C(CC(=O)OCOC(=O)C(C)(C)C)C(=O)O`, the Stability is reported as 74%.
In the case of `C=C(CC(=O)OC)C(=O)OCOC(=O)C(C)(C)C`, the Stability is reported as 109%.

Tested on: not listed separately
Assay: Chemical stability in pH 7.4 assessed as compound remaining at 10 uM measured after 1 hrs by LC-MS/MS analysis
Assay type: physicochemical
Settings: buffer, pH 7.4, 1 h
Method in brief: as §2
In the case of `C=C(CC(=O)OC)C(=O)OCc1oc(=O)oc1C`, the Stability is reported as 99%.
Molecule `C=C(CC(=O)OCOC(=O)C(C)(C)C)C(=O)O` has a Stability of 22%.
For `C=C(CC(=O)OC)C(=O)OCOC(=O)C(C)(C)C`, the Stability was 94%.

Tested on: not listed separately
Assay: Permeability of the compound at pH 7.4 incubated for 4 hrs by PAMPA-GIT assay
Assay type: ADME
Settings: pH 7.4, 4 h
Method in brief: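 PAMPA-GIT sandwich: acceptor filter coated with GIT-0 lipid; donor holds 10 μM compound in pH 7.4 buffer with 0.2% DMSO, acceptor pH 7.4 sink buffer; 4 h at room temperature; both compartments sampled by LC-MS/MS; effective permeability Pe calculated with membrane retention correction.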
With `C=C(CC(=O)OC)C(=O)OCc1oc(=O)oc1C` the permeability was 15.4 10^-6 cm/s.
In the case of `C=C(CC(=O)OCOC(=O)C(C)(C)C)C(=O)O`, the permeability is reported as 0.08 10^-6 cm/s.
For `C=C(CC(=O)OC)C(=O)OCOC(=O)C(C)(C)C`, the permeability was 33.2 10^-6 cm/s.

Tested on: NHEK
Assay: Effect on TLR3 mRNA expression in NHEK cells at 500 uM preincubated for 2 days and measured after 24 hrs by TaqMan RTPCR analysis
Assay type: functional, cell-based
Settings: Homo sapiens, time 2.0 day
In the case of `C=C(CC(=O)O)C(=O)O`, the Activity is reported as “inactive”.
With `C=C(CC(=O)OC)C(=O)O` the Activity was “inactive”.

Tested on: NHEK
Assay: Effect on IL-6 expression in NHEK cells at 500 uM preincubated for 2 days and measured after 24 hrs by TaqMan RTPCR analysis
Assay type: functional, cell-based
Settings: Homo sapiens, time 2.0 day
In the case of `C=C(CC(=O)O)C(=O)O`, the Activity is reported as “inactive”.
With `C=C(CC(=O)OC)C(=O)O` the Activity was “inactive”.
